Experimental data: publication PMC11375721 (ACS Omega, 2024)

Tested on: A549-PDL1 xenografts
Assay: In vivo pretargeting biodistribution
Set-up: species or system mice
Details: 1 h after [^18F]PEG12-Tz; for A549-PDL1 tumor uptake / blood uptake / lung uptake / bone uptake / brain uptake / gall bladder uptake / heart uptake / intestine uptake / kidney uptake / liver uptake / muscle uptake / spleen uptake / stomach uptake / tumor/blood / tumor/muscle: n = 3; for tumor/blood / tumor/muscle: biodistribution
In short: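 Male BALB/c nude mice (4–6 weeks, 13–18 g) received 5 × 10^6 A549-PDL1 and A549 cells in PBS subcutaneously behind the right armpit and were used once tumors reached 5–10 mm. Durvalumab-TCO or atezolizumab-TCO (300 μg in 150 μL PBS) was given i.v. by tail vein. After 24, 48 or 72 h, [18F]PEG12-Tz (1.85 MBq) was given i.v. Mice were killed 1 h later, and organs were weighed, γ-counted and expressed as %ID/g; n = 3. Controls: radioligand alone; blocking by co-injection of 50-fold molar excess atezolizumab plus 50 μg unlabeled tetrazine.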

## atezolizumab-TCO: atezolizumab (anti-PD-L1 antibody) modified with TCO-PEG4-NHS Ester, average 8 TCO per antibody
48 h after antibody-TCO 300 μg
  A549-PDL1 tumor uptake: 1.65 ± 0.15 % ID/g
  blood uptake: 1.86 ± 0.15 % ID/g
  lung uptake: 1.65 ± 0.11 % ID/g
48 h after atezolizumab-TCO
  uptake in other organs such as the liver, muscles, bones, and intestines: < 0.96 % ID/g

## durvalumab pretargeted: pretargeting pair: durvalumab-TCO injected first, [^18F]PEG12-Tz 24-72 h later, ligated in vivo
24 h after antibody-TCO 300 μg
  A549-PDL1 tumor uptake: 2.52 ± 0.16 % ID/g
  blood uptake: 8.80 ± 0.50 % ID/g
  bone uptake: 1.16 ± 0.27 % ID/g
  brain uptake: 0.29 ± 0.07 % ID/g
  gall bladder uptake: 1.29 ± 0.08 % ID/g
  heart uptake: 2.66 ± 0.49 % ID/g
  intestine uptake: 0.54 ± 0.14 % ID/g
  kidney uptake: 3.12 ± 0.31 % ID/g
  liver uptake: 1.93 ± 0.59 % ID/g
  lung uptake: 7.06 ± 1.90 % ID/g
  muscle uptake: 0.72 ± 0.10 % ID/g
  spleen uptake: 1.27 ± 0.22 % ID/g
  stomach uptake: 0.50 ± 0.06 % ID/g
  tumor/blood: 0.29 ± 0.04
  tumor/muscle: 3.51 ± 0.75
48 h after antibody-TCO 300 μg
  A549-PDL1 tumor uptake: 1.91 ± 0.38 % ID/g
  blood uptake: 6.08 ± 1.82 % ID/g
  bone uptake: 0.98 ± 0.26 % ID/g
  brain uptake: 0.16 ± 0.04 % ID/g
  gall bladder uptake: 1.11 ± 0.35 % ID/g
  heart uptake: 1.57 ± 0.27 % ID/g
  intestine uptake: 0.40 ± 0.07 % ID/g
  kidney uptake: 2.68 ± 0.46 % ID/g
  liver uptake: 1.19 ± 0.23 % ID/g
  lung uptake: 3.19 ± 1.02 % ID/g
  muscle uptake: 0.56 ± 0.20 % ID/g
  spleen uptake: 0.48 ± 0.34 % ID/g
  stomach uptake: 0.33 ± 0.09 % ID/g
  tumor/blood: 0.31 ± 0.07
  tumor/muscle: 3.39 ± 0.46
72 h after antibody-TCO 300 μg
  A549-PDL1 tumor uptake: 1.60 ± 0.23 % ID/g
  blood uptake: 5.29 ± 0.50 % ID/g
  bone uptake: 0.53 ± 0.04 % ID/g
  brain uptake: 0.14 ± 0.01 % ID/g
  gall bladder uptake: 0.99 ± 0.22 % ID/g
  heart uptake: 1.40 ± 0.28 % ID/g
  intestine uptake: 0.51 ± 0.15 % ID/g
  kidney uptake: 2.27 ± 0.37 % ID/g
  liver uptake: 1.01 ± 0.16 % ID/g
  lung uptake: 2.01 ± 0.06 % ID/g
  muscle uptake: 0.43 ± 0.06 % ID/g
  spleen uptake: 0.62 ± 0.13 % ID/g
  stomach uptake: 0.75 ± 0.28 % ID/g
  tumor/blood: 0.30 ± 0.02
  tumor/muscle: 3.68 ± 0.98

## durvalumab-TCO: durvalumab (anti-PD-L1 antibody) modified with TCO-PEG4-NHS Ester, average 12 TCO per antibody
24 h after antibody-TCO 300 μg
  A549-PDL1 tumor uptake: 2.52 ± 0.16 % ID/g
  blood uptake: 8.80 ± 0.50 % ID/g
  lung uptake: 7.06 ± 1.90 % ID/g
  tumor/blood: 0.29
  tumor/muscle: 3.51
48 h after antibody-TCO 300 μg
  A549-PDL1 tumor uptake: 1.91 ± 0.38 % ID/g
72 h after antibody-TCO 300 μg
  A549-PDL1 tumor uptake: 1.60 ± 0.23 % ID/g
